A selection: hits, their analogues and other compounds. The true share with any hit is near 3.3%.
Arr AP2 block: inhibitors of human beta-arrestin and AP2 interaction | FITC-arrestin peptide / GST-AP2 beads, flow cytometry; AP2 beta2 appendage carries R879A mutation | inhibition, % at 10 µM | AID 504490 | 340,000 tested, 0.31% active;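 active = inhibition above a set limit, near 3 SD of compounds lacking own fluorescence, cut at about 54% in these data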;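 also: plate controls were DMSO wells for no effect and 5 µM unlabelled arrestin peptide for full effect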
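Material – AP2 appendage R879A on GSH beads · Buffer or medium – PBS with 0.05% Tween 20 and 0.1% BSA · Probe or stimulus – fluorescein-tagged arrestin peptide at 50 nM final · Incubation – compound with beads 12 min RT, then probe 1 h RT · Detection – high-throughput flow cytometry of beads, ex 488, em 535 nm · Evaluation – percent response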
ABCB6 inh 2: inhibitors of human ABC transporter ABCB6; Q9NP58; K562-ABCB6 porphyrin accumulation, flow cytometry, 1 h; active compounds read low; fluorescence ratio to DMSO, % at 10 µM; 360,000 tested, 0.19% active; AID 602162;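 active = fluorescence ratio to DMSO below 75%, the collection mean minus 3 SD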;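 also: signal is porphyrin accumulated inside mitochondria; 100% equals median channel fluorescence of DMSO control wells; lower ratio means ABCB6 inhibition with less porphyrin fluorescence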
CendR NRP1 mod: NRP-1/CendR interaction modulation; O14786; FAM-RPARPAR peptide binding to NRP-1, fluorescence polarization; inhibition, % at 25 µM; 360,000 tested, 0.85% active;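 active = inhibition or corrected inhibition above about 18%, plus a signal ratio from 0.5 to 1.5, limit read from the data, passing the limit was not always enough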
Granule exo inh: lytic granule exocytosis inhibition; 360,000 tested, 0.66% active; TALL-104 LAMP-1 surface exposure, flow cytometry; cells stimulated with thapsigargin and PMA; inhibition, % at 10 µM; AID 651702;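 active = inhibition above about 55%, limit read from the data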
ATG4B inhibitor: inhibitors of human ATG4B cysteine protease | Q9Y4P1 | ATG4B cleavage of LC3-PLA2, NBD-HPC fluorescence, 1 h | inhibition, % at 8.33 µM | 340,000 tested, 0.51% active | AID 504462; in the data active = inhibition above about 40%
Target sequence (Q9Y4P1 whole entry, looked up): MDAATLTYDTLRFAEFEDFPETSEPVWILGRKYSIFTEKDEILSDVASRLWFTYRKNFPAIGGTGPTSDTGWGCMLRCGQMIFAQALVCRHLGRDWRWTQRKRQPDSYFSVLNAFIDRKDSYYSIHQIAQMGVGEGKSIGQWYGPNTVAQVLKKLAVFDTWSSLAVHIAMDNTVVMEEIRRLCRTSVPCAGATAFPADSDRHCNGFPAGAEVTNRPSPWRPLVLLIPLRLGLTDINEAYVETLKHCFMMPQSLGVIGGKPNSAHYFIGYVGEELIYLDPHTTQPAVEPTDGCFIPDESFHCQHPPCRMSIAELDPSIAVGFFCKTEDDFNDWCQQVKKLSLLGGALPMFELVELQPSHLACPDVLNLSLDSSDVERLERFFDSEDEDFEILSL
Myeloid diff MLP: promotes myeloid progenitor differentiation; ER-HoxA9 myeloid progenitors, lysozyme-GFP differentiation, flow cytometry; calls only at 10 µM; 360,000 tested, 1% active; AID 624256;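 active = normalized GFP-positive differentiation at or above the plate's own cutoff, the solvent-only control mean plus 3 SD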;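 also: cells exposed to compound for four days before flow analysis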
Myeloid diff CP1: promotes myeloid progenitor differentiation; calls only; 2,300 tested, 2% active; ER-HoxA9 myeloid progenitors, GFP/Mac1 double-positive flow; shares compounds with Myeloid diff MLP; AID 651706;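 active = share of green or green-and-red cells above 9 and 9% in run 1 or 4 and 3% in run 2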
GFP autofluor: counter-screen for myeloid differentiation promoters: compound fluorescence; 2,300 tested, 7.4% active; fluorescence response, % (test concentration not listed); shares compounds with Myeloid diff MLP; ER-HoxA9 myeloid progenitors, no estrogen, GFP autofluorescence flow cytometry; vehicle wells 0%, positive control 100%;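 active = over 5% cells positive for green fluorescent reporter, or over 2% positive for both it and APC stain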;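 also: range taken on the double positive population between DMSO and positive control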
* = called active by the depositor; i = inactive; u = inconclusive; x = no result given; + = active, no number.

SMILES | Arr AP2 block | ABCB6 inh 2 | CendR NRP1 mod | Granule exo inh | ATG4B inhibitor | Myeloid diff MLP | Myeloid diff CP1 | GFP autofluor
COCCn1c(SCC(=O)N2CCCC2)nnc1C(C)C | 7 | 95 | -4 | 0 | -3 | i | x | x
Cc1cc(Cl)ccc1NC(=S)N1CCN(Cc2ccc3c(c2)OCO3)CC1 | -5 | 95 | -6 | -2 | -3 | + | i | 0
CC(C)OCCCN1CN(S(=O)(=O)c2cccc(Cl)c2)c2nc3ccccc3nc21 | -5 | 95 | -7 | 6 | -11 | i | x | x
CCn1c(=O)c(C(=O)NC(C)c2ccccc2)c(O)c2ccccc21 (centres undefined) | 9 | 121 | 9 | 2 | 3 | + | i | 0
N#CC1=C(SCC(=O)c2cc3ccccc3oc2=O)NC(=O)C(C#N)C12CCCC2 (centres undefined) | -2 | 105 | -45 | 8 | 10 | i | i | 0
O=C(Nc1ncc(S(=O)(=O)c2ccc([N+](=O)[O-])cc2)s1)c1ccccc1F | 17 | 97 | -4 | 0 | 3 | + | i | 1
Cc1ccc(NC(=O)CSc2ncnc3ccccc23)cc1S(=O)(=O)N1CCCCCC1 | 23 | 89 | -4 | 4 | -4 | + | i | 0
CC(=O)c1c(C)[nH]c(-c2ccccc2)nc1=S | 11 | 102 | -7 | -23 | 1 | i | i | 1
Cc1ccc(S(=O)(=O)NCCCNC(=O)OCc2ccccc2)cc1 | 9 | 96 | -1 | -4 | -1 | i | x | x
COc1cccc(CNC(=O)Cn2ncn3cccc3c2=O)c1OC | -4 | 102 | 3 | -4 | -10 | i | x | x
Cc1cccc(N=CC=C2OC(C)(C)C(C)(C)O2)c1 | 0 | 85 | 0 | -1 | -1 | + | i | 0
S=c1[nH]nc(-c2ccco2)n1-c1ccccc1Cl | -17 | 101 | -6 | 3 | -11 | i | x | x
CC(=O)N1CCc2cc(S(=O)(=O)NCCC(=O)Nc3ccc4c(c3)OCCO4)ccc21 | 7 | 103 | 3 | -5 | -3 | i | i | 0
CCc1ccc(CNCc2ccc(OCC(O)CN(C)Cc3ccccc3)cc2)nc1 (centres undefined) | -15 | 90 | 2 | 16 | 1 | + | i | 1
Cc1noc(C)c1C(=O)OCC(=O)/C=C1/N(C)c2ccccc2C1(C)C | 9 | 102 | 9 | -1 | -6 | i | x | x
CC(=O)Nc1ccc(CN2C(=O)C(C)ON=C2c2ccccc2-c2ccco2)cc1 (centres undefined) | x | 104 | -12 | 0 | x | i | x | x
CCOc1ccc(S(=O)(=O)N(C)c2ccc(OCC(=O)Nc3nc(-c4cc(OC)ccc4OC)cs3)cc2)cc1 | -2 | 100 | -11 | 0 | -7 | i | x | x
O=C1N=C(N2CCN(Cc3ccccc3)CC2)S/C1=C/c1cccs1 | 24 | 100 | 10 | -1 | -4 | + | i | 0
O=C(COC(=O)c1cnccn1)c1ccc2ccccc2c1 | 13 | 102 | 5 | -2 | 0 | i | i | 0
COc1ccccc1Nc1nc(C)cc(C)n1 | -2 | 101 | -13 | -7 | -3 | i | x | x
COc1ccccc1C1(CCNS(=O)(=O)c2ccc(C)cc2)CCOC(C(C)C)C1 (centres undefined) | 15 | 99 | 0 | 4 | 1 | + | i | 0
COc1ccc(NC(=O)c2cccnc2)c(OC)c1 | 16 | 96 | 6 | -3 | -3 | + | i | 0
CC(=O)N1CCn2c3c(c4cc(C)ccc42)CCCC31 (centres undefined) | 19 | 101 | -1 | 1 | -4 | i | x | x
O=C(c1ccc(S(=O)(=O)Cc2cc(F)ccc2F)c([N+](=O)[O-])c1)N1CCCC1 | -20 | 91 | 10 | 6 | 1 | i | x | x
CCCOc1ccc2[nH]cc(C(=O)O)c(=O)c2c1 | -2 | 90 | 6 | 2 | 0 | i | i | 0
SMILES | Arr AP2 block | ABCB6 inh 2 | CendR NRP1 mod | Granule exo inh | ATG4B inhibitor | Myeloid diff MLP | Myeloid diff CP1 | GFP autofluor
CCOc1ccc(CCNC(=O)C(C)n2nc(C)c3c(C)n(-c4ccccc4)nc3c2=O)cc1 (centres undefined) | 4 | 101 | 8 | 15 | -3 | i | x | x
CSc1ccccc1C(=O)C1CCCN(C(=O)NC(C)C)C1 (centres undefined) | 12 | 92 | 3 | 0 | -7 | i | x | x
COc1ccc2cnn(CCOc3cc(C)ccc3C(C)C)c(=O)c2c1OC | 3 | 96 | 7 | -1 | 0 | + | i | 0
CN1CCc2c(sc(/N=C/c3c[nH]c4ccccc34)c2C(N)=O)C1 | -2 | 105 | -101 | -10 | -17 | + | i | 0
COc1ccc(NC(=O)C2CCC(=O)N2)cc1 (centres undefined) | 9 | 106 | -8 | 0 | -1 | i | i | 0
O=C(COc1ccc2ccc(=O)oc2c1)NC1CCCC1 | 5 | 99 | -4 | 3 | 0 | + | i | 0
Cc1cc(NC(=O)CSCC(=O)N2CCN(c3ccccc3)CC2)no1 | -9 | 85 | -5 | -4 | 16 | i | x | x
CC(=O)Nc1nc(C)c(C(C)C)s1 | 3 | 100 | 6 | 7 | -5 | i | x | x
O=[N+]([O-])c1ccc(S(=O)(=O)CC(CN2CCOCC2)N2CCOCC2)cc1 (centres undefined) | 19 | 100 | 12 | 5 | -2 | i | x | x
OCCn1c(-c2ccc(F)cc2)csc1=Nc1ccccc1 | 3 | 94 | 0 | 0 | -3 | i | x | x
COCCN(C(=O)COC(=O)CCc1nc2ccccc2s1)c1c(N)n(Cc2ccccc2)c(=O)[nH]c1=O | 37 | 94 | 3 | -4 | 0 | i | x | x
O=C(CN1C(=O)c2cccnc2Oc2ccc(Cl)cc21)Nc1ccccc1F | 1 | 112 | -32 | -2 | 4 | + | i | 0
O=C1c2cccc3c([N+](=O)[O-])ccc(c23)C(=O)N1CCc1ccccn1 | 36 | 155 | -11 | 19 | -3 | u | x | x
COc1ccccc1N1CCN(C(=O)c2cc(-c3ccc(F)cc3)[nH]c2C)CC1 | -6 | 88 | 8 | -7 | -16 | i | x | x
O=C(c1ccc(C(=O)N2CCCc3ccccc32)s1)N1CCCc2ccccc21 | 2 | 94 | -8 | -4 | 36 | i | x | x
